The results in this text go back to ChEMBL document CHEMBL3826914, “Selective photodepletion of malignant T cells in extracorporeal photopheresis with selenorhodamine photosensitizers” (Bioorg Med Chem, 2016).

The structures appear in SMILES notation.

Tested on in the first data set: not listed separately
The experiment in a line: Drug uptake in SEB-stimulated human CD25 positive cells assessed as mean fluorescence intensity at 5 x 10^-8 M preincubated for 20 mins followed by growth in photosensitizer-free media for 30 mins by flow cytometric analysis relative to control. The conditions noted are these: 0.5 h, 0.05 µM. Background: In flow cytometry, cells or beads pass a laser one at a time.
With `CN1CCC(C)(C)c2cc3c(-c4ccc(C(=O)N5CCCCC5)s4)c4ccc(=[N+](C)C)cc-4[se]c3cc21.[Cl-]`, the Flu intensity was 5390 a.u.
The same measure, in the same setting: to `CN1CCC(C)(C)c2cc3c(-c4ccc(C(=S)N5CCCCC5)s4)c4ccc(=[N+](C)C)cc-4[se]c3cc21.[Cl-]` belongs 45800 a.u.

Tested on in another data set: not listed separately
Description: Drug uptake in human HUT78 cell mitochondria by MTG-based bright field microscopic analysis. The data set is classed as ADME.
Settings: not given; call rule not given here
The method, boiled down:
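HUT-78 cells (5×10^5 in 0.5 mL medium) were incubated 15 min with 2×10^-7 M dye together with 5×10^-7 M MitoTracker Green. They were centrifuged and analysed by ImageStream imaging flow cytometry, with MTG excited at 488 nm (480–560 nm channel) and dye excited at 561 nm (642–745 nm channel). Colocalisation was given as the bright detail similarity score, mean ± SD over cells.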
As to `CN1CCC(C)(C)c2cc3c(-c4ccc(C(=O)N5CCCCC5)s4)c4ccc(=[N+](C)C)cc-4[se]c3cc21.[Cl-]`, the Drug uptake result is reported as “Active”.
As to `CN1CCC(C)(C)c2cc3c(-c4ccc(C(=S)N5CCCCC5)s4)c4ccc(=[N+](C)C)cc-4[se]c3cc21.[Cl-]`, the Drug uptake entry was “Active”.

Tested on in a further data set: not listed separately
Description: Drug uptake in SEB-stimulated human CD25 negative cells assessed as mean fluorescence intensity at 5 x 10^-8 M preincubated for 20 mins followed by growth in photosensitizer-free media for 30 mins by flow cytometric analysis relative to control. The conditions noted are these: 0.5 h, 0.05 µM.
As for `CN1CCC(C)(C)c2cc3c(-c4ccc(C(=O)N5CCCCC5)s4)c4ccc(=[N+](C)C)cc-4[se]c3cc21.[Cl-]`, the Flu intensity came to 900 a.u.
Same read-out and setting: to `CN1CCC(C)(C)c2cc3c(-c4ccc(C(=S)N5CCCCC5)s4)c4ccc(=[N+](C)C)cc-4[se]c3cc21.[Cl-]` belongs 10500 a.u.

Tested on in the next data set: not listed separately
The experiment in a line: Drug extrusion in SEB-stimulated human CD25 positive cells assessed as mean fluorescence intensity at 5 x 10^-8 M preincubated for 20 mins followed by growth in photosensitizer-free media for 30 mins by flow cytometric analysis relative to control. The conditions noted are these: 0.5 h, 0.05 µM.
Regarding `CN1CCC(C)(C)c2cc3c(-c4ccc(C(=O)N5CCCCC5)s4)c4ccc(=[N+](C)C)cc-4[se]c3cc21.[Cl-]`, the Flu intensity is given as 3110 a.u.
Same read-out and setting: to `CN1CCC(C)(C)c2cc3c(-c4ccc(C(=S)N5CCCCC5)s4)c4ccc(=[N+](C)C)cc-4[se]c3cc21.[Cl-]` belongs 32200 a.u.

In the next data set the test system is HuT78. The note with it: human, hut78, 0.5 h, 0.075 µM.
`CN1CCC(C)(C)c2cc3c(-c4ccc(C(=O)N5CCCCC5)s4)c4ccc(=[N+](C)C)cc-4[se]c3cc21.[Cl-]` registered a Flu intensity of 15300 a.u.
The same measure, in the same setting: to `CN1CCC(C)(C)c2cc3c(-c4ccc(C(=S)N5CCCCC5)s4)c4ccc(=[N+](C)C)cc-4[se]c3cc21.[Cl-]` belongs 39300 a.u.

In a further data set the test system is HuT78. The conditions noted are these: human, hut78, 0.5 h, 0.075 µM. This is another data set of the same source.
For `CN1CCC(C)(C)c2cc3c(-c4ccc(C(=O)N5CCCCC5)s4)c4ccc(=[N+](C)C)cc-4[se]c3cc21.[Cl-]`, the Flu intensity was determined as 5270 a.u.
Same read-out and setting: to `CN1CCC(C)(C)c2cc3c(-c4ccc(C(=S)N5CCCCC5)s4)c4ccc(=[N+](C)C)cc-4[se]c3cc21.[Cl-]` belongs 37600 a.u.

Tested on in another data set: not listed separately
The experiment in a line: Drug extrusion in SEB-stimulated human CD25 negative cells assessed as mean fluorescence intensity at 5 x 10^-8 M preincubated for 20 mins followed by growth in photosensitizer-free media for 30 mins by flow cytometric analysis relative to control. The note with it: 0.5 h, 0.05 µM.
As for `CN1CCC(C)(C)c2cc3c(-c4ccc(C(=O)N5CCCCC5)s4)c4ccc(=[N+](C)C)cc-4[se]c3cc21.[Cl-]`, the Flu intensity is 270 a.u.
Same read-out and setting: to `CN1CCC(C)(C)c2cc3c(-c4ccc(C(=S)N5CCCCC5)s4)c4ccc(=[N+](C)C)cc-4[se]c3cc21.[Cl-]` belongs 4800 a.u.
